Active and inactive are the calls of the source. No cut-off for these calls is given here.
Assays:
[1] = biological target: T1, Nuclear factor erythroid 2-related factor 2 (Rattus norvegicus) (UniProt O54968); assay: Induction of MPP+ induced Nrf2 nuclear translocation in rat PC12 cells at 100 nM incubated for 24 hrs by Western blot analysis; type: cell-based; conditions: PC-12, filed as activator
T1 sequence (whole entry): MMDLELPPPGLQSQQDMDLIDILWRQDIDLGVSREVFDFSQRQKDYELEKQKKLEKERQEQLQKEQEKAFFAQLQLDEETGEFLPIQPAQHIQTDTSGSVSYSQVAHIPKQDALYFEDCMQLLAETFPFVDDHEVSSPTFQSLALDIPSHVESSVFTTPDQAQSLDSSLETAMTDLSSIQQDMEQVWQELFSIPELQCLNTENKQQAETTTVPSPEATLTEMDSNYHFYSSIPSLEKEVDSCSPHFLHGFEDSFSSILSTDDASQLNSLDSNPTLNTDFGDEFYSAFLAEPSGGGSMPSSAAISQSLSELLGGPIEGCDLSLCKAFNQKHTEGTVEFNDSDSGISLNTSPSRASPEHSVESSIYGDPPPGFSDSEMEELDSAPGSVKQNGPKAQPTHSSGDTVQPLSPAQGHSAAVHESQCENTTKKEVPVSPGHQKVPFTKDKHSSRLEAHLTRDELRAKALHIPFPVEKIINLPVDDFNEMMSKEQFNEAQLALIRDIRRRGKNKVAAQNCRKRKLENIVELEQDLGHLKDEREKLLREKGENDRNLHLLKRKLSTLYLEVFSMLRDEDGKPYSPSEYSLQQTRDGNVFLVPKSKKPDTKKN
Summary of the method: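 PC12 cells were incubated 24 h with MPP+ (25 μM) with or without compound (100 nM). Nuclear extracts (30 μg) were run on 10% SDS-PAGE and immunoblotted for Nrf2, with histone H3 as nuclear marker and ECL detection.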

PC-12 [2] = assay: Upregulation of GSTA-2 expression in MPP+ induced rat PC-12 cells at 100 nM pretreated with compound for 24 hrs followed by MPP+ stimulation and measured after 6 hrs; type: functional, cell-based; conditions: time 30.0 hrs
Summary of the method: (§1)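 PC12 cells pretreated 24 h with compound, then exposed to 25 μM MPP+ for 6 h. mRNA quantified by real-time PCR (95 °C 3 min, then 40 cycles of 95 °C 10 s and 62 °C 30 s), samples in triplicate. Values normalized to β-actin, expressed as 2^-ΔΔCt with untreated cells set to 1.0. n = 3.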

PC-12 [3] = assay: Upregulation of xCT expression in MPP+ induced rat PC-12 cells at 100 nM pretreated with compound for 24 hrs followed by MPP+ stimulation and measured after 6 hrs; type: functional, cell-based; conditions: time 30.0 hrs; summary of the method: as §1

Activity [1]: Active
Compound: C#CCSC[C@H]1NC(=O)[C@H](Cc2ccc(OC(C)=O)c(OC(C)=O)c2)NC1=O
Activity (PC-12 [2]): Active | Activity (PC-12 [3]): Active
